Data published in ChEMBL document CHEMBL1157804, “beta-Resorcylic acid lactones from a Paecilomyces fungus” (J Nat Prod, 2010).

Assays:
[1] = system: Plasmodium falciparum; experiment: Antiplasmodial activity against chloroquine-susceptible Plasmodium falciparum 3D7 after 72 hrs by malaria SYBR Green I-based fluorescence assay; assay type: functional, organism-based; details: 3D7, 72 h
Method in brief: (§1)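 Parasites kept continuously in O+ human erythrocytes with 10% human serum under 7% CO2/5% O2/88% N2. Test compounds from 100 mM DMSO stocks, serially diluted in culture medium, added in quadruplicate to asynchronous cultures at 0.2% parasitemia, 2% hematocrit. Incubated 72 h, 37 C. Lysis buffer with SYBR Green I added, 1 h 37 C dark. Fluorescence read at ex 497/em 520 nm. IC50 from nonlinear logistic dose-response regression.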

[2] = system: Plasmodium falciparum; experiment: Antiplasmodial activity against chloroquine-resistant Plasmodium falciparum Dd2 after 72 hrs by malaria SYBR Green I-based fluorescence assay; assay type: functional, organism-based; details: Dd2, 72 h; method in brief: as §1
[3] = Cytotoxicity against african green monkey Vero cells at 166.67 uM after 72 hrs by MTT assay; assay type: cell-based; details: chlorocebus sabaeus, read-out: INH
[4] = Cytotoxicity against african green monkey Vero cells at 55.56 uM after 72 hrs by MTT assay; assay type: cell-based; details: chlorocebus sabaeus, read-out: INH
[5] = Cytotoxicity against african green monkey Vero cells at 18.52 uM after 72 hrs by MTT assay; assay type: cell-based; details: chlorocebus sabaeus, read-out: INH
[6] = Cytotoxicity against african green monkey Vero cells at 6.17 uM after 72 hrs by MTT assay; assay type: cell-based; details: chlorocebus sabaeus, read-out: INH

SMILES	IC50 [1]	IC50 [2]	cytotoxicity at 72 h, 166.67 µM [3]	cytotoxicity at 72 h, 55.56 µM [4]	cytotoxicity at 72 h, 18.52 µM [5]	cytotoxicity at 72 h, 6.17 µM [6]
COc1cc(O)c2c(c1)[C@@H]([C@H](O)C[C@H](O)[C@H](O)[C@H](O)/C=C/C[C@H](C)O)OC2=O [PAECILOMYCIN D]	> 50 µM	> 50 µM	–	–	–	–
COc1cc(O)c2c(c1)[C@@H]1O[C@@H]1C[C@H](O)[C@H](O)[C@H](O)/C=C/C[C@H](C)OC2=O [PAECILOMYCIN A]	0.78 µM	> 50 µM	29.6%	0%	0%	0%
C[C@@H]1CC[C@H]2[C@@H](C)C(=O)O[C@@H]3O[C@@]4(C)CC[C@@H]1[C@]32OO4 [ARTEMISININ]	0.0125 µM	0.0135 µM	–	–	–	–
COc1cc(O)c2c(c1)[C@@H]1O[C@H]([C@H](O)/C=C/C[C@H](C)OC2=O)[C@@H](O)C[C@H]1O [PAECILOMYCIN B]	3.8 µM	> 50 µM	46.3%	5.6%	0%	0%
COc1cc(O)c2c(c1)[C@@H]([C@H](O)C[C@H](O)[C@H](O)[C@@H](O)/C=C/C[C@H](C)O)OC2=O [PAECILOMYCIN C]	> 50 µM	> 50 µM	–	–	–	–
COc1cc(O)c2c(c1)/C=C/C[C@H](O)[C@H](O)[C@@H](O)CCC[C@H](C)OC2=O [PAECILOMYCIN E]	0.02 µM	8.8 µM	50.2%	23.5%	3.4%	0%
COc1cc(O)c2c(c1)/C=C/C[C@H](O)[C@H](O)[C@H](O)CCC[C@H](C)OC2=O [PAECILOMYCIN F]	1.1 µM	1.7 µM	58.5%	25.7%	10.4%	2.3%
COc1cc(O)c2c(c1)/C=C/C[C@H](O)[C@H](O)[C@@H](O)/C=C/C[C@H](C)OC2=O [ZEAENOL]	> 50 µM	> 50 µM	–	–	–	–
COc1cc(O)c2c(c1)[C@@H](O)[C@H](C[C@H](O)[C@H](O)[C@@H](O)/C=C/C[C@H](C)O)OC2=O [AIGIALOMYCIN F]	0.0109 µM	> 50 µM	43.2%	20.3%	15.6%	2.3%
C[C@H]1C/C=C/[C@@H](O)[C@@H](O)CC/C=C/c2cc(O)cc(O)c2C(=O)O1 [AIGIALOMYCIN D]	3.1 µM	10.5 µM	56.3%	30.2%	12.5%	3.4%
COc1cc(O)c2c(c1)[C@@H]1O[C@@H]1C[C@H](O)[C@H](O)[C@@H](O)/C=C/C[C@H](C)OC2=O [AIGIALOMYCIN B]	0.65 µM	13.5 µM	30.2%	2.3%	0%	0%
